Where only a bound is given, the exact number is not on record here.

One assay concerns HL-60. The assay can be described thus: Antitumor activity against human HL60 cells after 72 hrs by MTT assay. The assay is classed as functional, cell-based. Conditions: HL-60, 72 h. Summed up:
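HL-60 cells in RPMI-1640 with 10% FBS and 1% L-glutamine, passages 5–15, viability >95%. 2.5 × 10^4 cells/well exposed to 0.01–100 µM for 72 h, DMSO final <0.5% v/v. MTT added for 4 h at 37 °C, then SDS/DMF lysis for 4 h. A570, reference 590 nm, as % of vehicle. Quadruplicate, ≥3 experiments. IC50 from individual curves.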

The subject of a further assay is Plasmodium falciparum. The assay can be described thus: Antimalarial activity against chloroquine-sensitive Plasmodium falciparum 3D7 infected in human erythrocytes assessed as [3H]hypoxanthine incorporation after 24 hrs by liquid scintillation and luminescence counting. The assay is classed as functional, organism-based. The method in brief:
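3D7 P. falciparum kept in human erythrocytes in RPMI-1640 with 25 mM HEPES, 32 mM NaHCO3, 10% human serum, under 3% O2/4% CO2/93% N2. Assay at 2% parasitemia, 0.5% haematocrit, triplicate, 37 °C. 0.5 µCi [3H]-hypoxanthine added after 24 h, then 24 h more (48 h total). Harvested and scintillation counted. IC50 by probit interpolation of log dose–response versus control wells.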

As for `C[C@H]1[C@@H](CCN(CCCCNC(=O)OC(C)(C)C)CCCNC(=O)OC(C)(C)C)O[C@@H]2O[C@@]3(C)CC[C@H]4[C@H](C)CC[C@@H]1[C@@]24OO3`, the concentration for half-maximal inhibition (IC50) in the assay with HL-60 was over 100000 nM; in the assay with Plasmodium falciparum, over 100 nM.

On to `C[C@H]1[C@@H](CC(=O)NCCCCNCCCN)O[C@@H]2O[C@@]3(C)CC[C@H]4[C@H](C)CC[C@@H]1[C@@]24OO3`, for which the half-maximal inhibitory concentration (IC50) in the assay with HL-60 stood at 35200 nM; in the assay on Plasmodium falciparum it was 727 nM.

Take `C[C@H]1[C@@H](CCNCCCN(CCCCNC(=O)OC(C)(C)C)C(=O)OC(C)(C)C)O[C@@H]2O[C@@]3(C)CC[C@H]4[C@H](C)CC[C@@H]1[C@@]24OO3`: the figures for the IC50 in the assay on HL-60 and in the assay on Plasmodium falciparum were 16600 nM and 0.76 nM, respectively.

With `C[C@@H]1CC[C@H]2[C@@H](C)C(=O)O[C@@H]3O[C@@]4(C)CC[C@@H]1[C@]32OO4` [ARTEMISININ], the half-inhibitory concentration (IC50) with Plasmodium falciparum was found to be 9.2 nM.

Take `C[C@H]1[C@@H](CCNCCCCN(CCCNC(=O)OC(C)(C)C)C(=O)OC(C)(C)C)O[C@@H]2O[C@@]3(C)CC[C@H]4[C@H](C)CC[C@@H]1[C@@]24OO3`: the IC50 with HL-60 worked out at 11600 nM; in the assay on Plasmodium falciparum, 0.21 nM.

As for `C[C@H]1[C@@H](CCN(CCCN)CCCCN)O[C@@H]2O[C@@]3(C)CC[C@H]4[C@H](C)CC[C@@H]1[C@@]24OO3`, the results for the IC50 with HL-60 and in the assay with Plasmodium falciparum were over 100000 nM and 15.2 nM, respectively.

Regarding `C[C@H]1[C@@H](CC(=O)NCCCNCCCCN)O[C@@H]2O[C@@]3(C)CC[C@H]4[C@H](C)CC[C@@H]1[C@@]24OO3`, the 50% inhibitory concentration (IC50) in the assay on HL-60 was determined as 47700 nM; in the assay on Plasmodium falciparum it was 81 nM.

`C[C@H]1[C@@H](CCNCCCNCCCCN)O[C@@H]2O[C@@]3(C)CC[C@H]4[C@H](C)CC[C@@H]1[C@@]24OO3`: the figures for the IC50 in the assay on HL-60 and in the assay with Plasmodium falciparum were 29200 nM and 350 nM, respectively.

With `C[C@H]1[C@@H](CC(=O)NCCCCN(CCCNC(=O)OC(C)(C)C)C(=O)OC(C)(C)C)O[C@@H]2O[C@@]3(C)CC[C@H]4[C@H](C)CC[C@@H]1[C@@]24OO3`, the 50% inhibitory concentration (IC50) with HL-60 turned out to be 22000 nM; in the assay on Plasmodium falciparum, 2.6 nM.

Take `C[C@H]1[C@@H](CC(=O)N(CCCN)CCCCN)O[C@@H]2O[C@@]3(C)CC[C@H]4[C@H](C)CC[C@@H]1[C@@]24OO3`: the IC50 in the assay on HL-60 was over 100000 nM; in the assay on Plasmodium falciparum, 108 nM.

Turning to `C[C@H]1[C@@H](CC(=O)NCCCN(CCCCNC(=O)OC(C)(C)C)C(=O)OC(C)(C)C)O[C@@H]2O[C@@]3(C)CC[C@H]4[C@H](C)CC[C@@H]1[C@@]24OO3`, the IC50 in the assay on HL-60 was 31200 nM; in the assay with Plasmodium falciparum, 4.3 nM.

Turning to `C[C@H]1[C@@H](CC(=O)N(CCCCNC(=O)OC(C)(C)C)CCCNC(=O)OC(C)(C)C)O[C@@H]2O[C@@]3(C)CC[C@H]4[C@H](C)CC[C@@H]1[C@@]24OO3`, the half-maximal inhibitory concentration (IC50) in the assay on HL-60 was over 100000 nM; with Plasmodium falciparum, 4.8 nM.

Consider `C[C@H]1[C@@H](CCNCCCCNCCCN)O[C@@H]2O[C@@]3(C)CC[C@H]4[C@H](C)CC[C@@H]1[C@@]24OO3`, for which the IC50 in the assay with HL-60 worked out at 17800 nM; with Plasmodium falciparum, 259 nM.

These data come from ChEMBL document CHEMBL1156965, “Design, synthesis and antimalarial/anticancer evaluation of spermidine linked artemisinin conjugates designed to exploit polyamine transporters in Plasmodium falciparum and HL-60 cancer cell lines” (Bioorg Med Chem, 2010).
